Screens: PubChem BioAssay, Broad Institute
Xi reactivation – activators of X-chromosome reactivation in mouse fibroblasts; XiGFP mouse fibroblasts, % GFP-positive cells imaging, 3 d; cells co-treated with 5-aza-dC sensitizer; scaled so ellipticine positive control = 100%; activation, % at 7.58 µM; actives 0.055% (n = 360,000); AID 743238;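 active = mean normalized replicate activation at least 10% and every replicate at or above 10%; inconclusive = only one of the two criteria met; inactive = mean below 10% and not all replicates reach 10%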;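 note: 0% = median of on-plate neutral control wells and 100% = ellipticine 6 µM median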
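System: SV40-immortalized XiGFP fibroblast cells, line 68-5-11 / Incubation: 3-day compound exposure, then 15 min fixation at room temperature / Compound: single concentration per compound, delivered by pin transfer / Buffer or medium: DMEM plus 5-aza-dC sensitizer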
DENV2 CPE – protects cells from dengue virus 2 cytopathic effect; DENV2-infected cells, cytopathic effect rescue, plate reader; CPE inhibition, % at 9.99 µM; actives 1.7% (n = 350,000); AID 651640; in the data active = CPE inhibition above about 20%, passing the limit was not always enough; inconclusive = no clear call, values can overlap the other calls; tested in BHK-21 cells;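 note: 0% = median of neutral control wells and 100% = median of positive control wells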
CaV13 FRET inh – Primary screen for inhibitors of IQ motif and Ca2+-dependent inactivation inhibitor domain binding in CACNA1D, Förster resonance energy transfer in living cells, …; AID 743397; actives 0.098% (n = 340,000); HEK cells, CFP/YFP FRET ICDI-IQ, plate reader, 10 min; percent FRET-ratio fall versus neutral wells; inhibition, % at 12.3 µM;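 active = mean replicate inhibition of at least 30% and at least 1% of replicates passing that level; inconclusive = only one of the two criteria is met; inactive = neither criterion is met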;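 note: 0% = median of the neutral control wells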
Casp6 inh – blocks human caspase-6 cleavage activity. P55212. purified caspase-6, Z-VEID-R110 cleavage fluorescence. inhibition, % at 12.5 µM. actives 0.53% (n = 350,000);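 active = mean inhibition across replicates at least about 35%, with every replicate also reaching that limit, limit read from the data; inconclusive = only one of the two criteria met; inactive = neither criterion met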;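 note: 0% = median of neutral control wells and 100% = no fluorescence left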
Target sequence (P55212 24-179 limits assumed): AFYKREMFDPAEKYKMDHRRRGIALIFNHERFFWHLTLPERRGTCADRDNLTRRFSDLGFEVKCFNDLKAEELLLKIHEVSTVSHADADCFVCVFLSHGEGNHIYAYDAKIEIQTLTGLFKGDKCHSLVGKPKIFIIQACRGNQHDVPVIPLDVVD
Target sequence (P55212 194-293 limits assumed): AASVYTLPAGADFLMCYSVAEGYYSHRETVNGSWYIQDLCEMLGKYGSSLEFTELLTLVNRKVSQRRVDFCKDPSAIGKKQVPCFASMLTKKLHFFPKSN
FN deposition inh – fibronectin deposition inhibition; AH1F fibroblasts, Alexa488-fibronectin deposition fluorescence, overnight; inhibition, % at 12.6 µM; actives 0.086% (n = 350,000);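 active = mean inhibition across replicates of 30% or more, regardless of how many single replicates reach that level; inconclusive = mean under 30% yet at least half of replicates reach 30%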;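 note: positive control wells lacked labelled fibronectin entirely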
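Material: AH1F fibroblasts assembling fluorescent fibronectin matrix; amount: 10000 AH1F cells/well; medium: DMEM, 2% serum; reagent: Alexa488-fibronectin, 24 nM final in well; dosing: single compound dose, delivered by pin transfer; incubation: 1 h adhesion, overnight exposure; detection: fluorescence after three HBSS washes, excitation 485 nm, emission 525 nm; measure: fibronectin deposition inhibition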
* marks the source's active call; other numbers are inactive results; ? = inconclusive; . = not tested or not shown; + = active, no number. In the library only some 2% were active in any assay of this set; here they are far more common.

SMILES	Xi reactivation	DENV2 CPE	CaV13 FRET inh	Casp6 inh	FN deposition inh
O=C(C[C@@H]1CC[C@H]2[C@@H](COC[C@@H](O)CN2C(=O)c2ccncc2)O1)Nc1ccc(-c2ccccc2)cc1	0	21*	.	0	7
C[C@H]1CN([C@@H](C)CO)C(=O)c2cc(-c3cccnc3)cnc2O[C@@H]1CN(C)C(=O)Cc1cccnc1	-1	1	.	1	-2
COC(=O)c1cc(C(=O)c2ccc(C(C)(C)C)cc2)c[nH]1	0	1	4	2	43*
O=C(CCNC(=O)C1CCN(S(=O)(=O)c2ccccc2)CC1)NCc1ccccn1	0	-1	-2	2	-5
CC1CCc2nc3ccc(S(=O)(=O)N4CCC(C(=O)NCc5ccccc5Cl)CC4)cc3c(C(=O)O)c2C1 (stereo not drawn)	0	2	-3	45*	-15
O=C(C[C@H]1CC[C@@H]2[C@H](COC[C@H](O)CN2C(=O)c2ccccc2)O1)NCCCN1CCOCC1	0	-1	.	.	-7
Cn1cc(C(c2ccccc2OCC(=O)O)c2cn(C)c3ccccc23)c2ccccc21	0	4	45*	4	-6
CCCNC(=O)[C@@H]1c2ccccc2C(=O)N(Cc2ccccc2OC)[C@H]1c1ccc(CO)cc1	.	34*	.	0	.
COc1cc(OC)cc(C(=O)NCc2ccc3c(c2)OCO3)c1	0	29*	-4	-1	-5
CCOC(=O)C1=C(O)/C(=C/c2cc(OC)c(O)c(OC)c2)SC1=Nc1ccc(OC)cc1	15*	.	-8	.	-3
CC(=O)N1C[C@@H]2C(c3ccccc3)[C@H](C1)N2S(C)(=O)=O (stereo partly drawn)	0	.	.	.	0
O=c1c(O)c(-c2ccc(O)cc2)oc2cc(O)cc(O)c12	.	-1	.	6	.
COc1ncc(C2=CC(=O)CC(C)(C)C2)cn1	0	31*	-10	2	-2
COc1ccc(NS(=O)(=O)c2cc(NC(=O)c3ccccn3)ccc2OC)cc1Br	0	10	-3	9	-6
COc1ccc2c3c(n(C)c2c1)[C@@H](CO)N(Cc1ccccc1F)CC31CN(C(=O)C2CCCC2)C1	0	-8	.	0	.
C[C@@H]1CN([C@H](C)CO)C(=O)c2cc(NS(=O)(=O)c3cn(C)cn3)ccc2O[C@@H](C)CCCCO[C@H]1CN(C)S(=O)(=O)c1cccs1	0	28*	.	2	-2
C/C=C/c1ccc(C2[C@H]3CNC[C@@H]2N3S(=O)(=O)Cc2ccccc2)cc1 (stereo partly drawn)	0	-9	.	-1	-6
C[C@@H]1CCCCO[C@H](CN(C)C(=O)C2CCCCC2)[C@@H](C)CN([C@@H](C)CO)C(=O)c2cc(NC(=O)Nc3cccc4ccccc34)ccc2O1	0	26*	.	1	.
O=C(C[C@@H]1CC[C@H]2[C@@H](COC[C@H](O)CN2C(=O)Nc2ccc(F)cc2)O1)NC1Cc2ccccc2C1	0	25*	.	-3	-25
CC(=O)Nc1ccc(NC(=O)C2Cc3c(-c4ccc5c(c4)OCO5)ccnc3O2)cc1 (stereo not drawn)	0	-2	-3	0	5
CC(=O)N1[C@H](CNC(=O)CN2CCOCC2)[C@@H](c2ccccc2)[C@@H]1CO	0	?	.	.	-9
C[C@H](NC(=O)C[C@@H]1CC[C@H]2[C@@H](COC[C@H](O)CN2C(=O)Nc2ccccc2)O1)c1ccccc1	0	31*	.	-2	-3
C[C@@H]1CC=CC[C@@H](c2cccc(Cl)c2)NC(=O)[C@H](C)N(C)C(=O)c2ccccc2O1 (mixture of isomers)	0	.	.	.	-16
O=C(C[C@@H]1C=C[C@H](NC(=O)C2CCOCC2)[C@H](CO)O1)NCc1ccccc1Cl	-1	-6	.	2	.
COc1ccc2c3c(n(C)c2c1)[C@H](CO)N(C(=O)c1cccnc1)CC31CCN(S(C)(=O)=O)CC1	0	0	.	.	.
SMILES	Xi reactivation	DENV2 CPE	CaV13 FRET inh	Casp6 inh	FN deposition inh
COC(=O)/C=C/c1cnc[nH]1	0	51*	-11	-2	7
CCN1C=C(C(=O)OC)C(c2cccc(OC)c2OC)C(C(=O)OC)=C1	0	0	+	-1	6
CS(=O)(=O)N1C[C@@H]2N[C@H](C1)C2c1ccc(-c2ccc(F)cc2)cc1 (stereo partly drawn)	0	.	.	.	-2
CCN(C[C@H]1N[C@H](CO)[C@@H]1c1ccccc1)C(=O)c1ccncc1	0	.	.	7	-6
Cc1ccc2c(c1)c1c3n2CCN(CC(O)CNC(C)C)C3CCC1 (stereo not drawn)	0	3	-26	-9	1
C[C@@H]1CN([C@H](C)CO)C(=O)c2cc(N(C)C)ccc2O[C@H]1CN(C)CC1CCCCC1	0	.	.	.	2
Cc1ccc(S(=O)(=O)N2CCOCC2)cc1C(=O)Nc1cccc(C(=O)NC2CC2)c1	0	-9	-7	0	5
Cc1nc(C(=O)NC2CCOCC2)sc1C1(C)CC(c2cccc([N+](=O)[O-])c2)=NO1 (stereo not drawn)	0	44*	-12	-1	-5
C[C@@H]1CN([C@H](C)CO)C(=O)c2cc(NC(=O)CCC(F)(F)F)ccc2O[C@@H](C)CCCCO[C@@H]1CN(C)Cc1ccc(C(=O)O)cc1	0	8	.	1	.
O=c1[nH]c(=O)c2nc(-c3ccc(Cl)cc3)cnc2[nH]1	0	-2	100*	0	1
CC(C)(OC(=O)c1ccc(C(F)(F)F)cc1)c1cc2ccccc2c(=O)o1	0	-4	-11	2	-10
C[C@H]1CN([C@@H](C)CO)C(=O)Cc2cc(N(C)C)ccc2O[C@H]1CN(C)C(=O)Nc1ccc(F)cc1	-1	12	.	0	.
N#C[C@@H]1[C@H](c2ccc(-c3cncnc3)cc2)[C@@H](CO)N1C(=O)CN1CCOCC1	0	50*	.	2	2
CC(C)(C)OC(=O)N1CCC[C@@H]1C(=O)N1CCC[C@@H]1C(=O)NCc1ccccc1Cl	0	34*	-9	-2	-2
CC(=O)c1ccc2c3c(cc(C)c2c1)CCCC3	0	25*	-7	2	4
O=S(=O)(Nc1cc(Sc2cccc3cccnc23)c(O)c2ccccc12)c1ccc(F)cc1	0	-4	-4	0	4
COc1ccccc1C(=O)c1cc2ccc(O)cc2oc1=O	0	3	144*	2	-6
COc1ccc2c3c(n(C)c2c1)[C@@H](CO)N(C(=O)C1CC1)CC31CCN(C(=O)CN(C)C)CC1	0	23*	.	0	8
C[C@H](CO)N1C[C@H](C)[C@@H](CN(C)C(=O)Cc2ccccc2)OCCCC[C@H](C)Oc2ccc(NC(=O)Nc3ccc(C(F)(F)F)cc3)cc2C1=O	0	-2	.	1	.
CCCCCCCNC(=O)C1(CC2CC(c3ccc(Cl)cc3)=NO2)CCN(C(=O)c2ccccc2)CC1 (stereo not drawn)	0	-6	-12	-4	-14
